Among the data in ChEMBL document CHEMBL3045697, “Acaricidal activity of clove bud oil compounds against Dermatophagoides farinae and Dermatophagoides pteronyssinus (Acari: Pyroglyphidae)” (2003) are Activity, mortality and LD50 values, retold here.

The subject of assay [1] is Dermatophagoides pteronyssinus. Put plainly: Acaricidal activity against Dermatophagoides pteronyssinus assessed as mortality at 6.4 to 8 ug/cm2 after 24 to 72 hr by fabric disk assay relative to untreated control. It is filed as functional, organism-based. In short, it runs like this: (§1)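 Test material in 20 µL ethanol is applied to a 5 cm black cotton fabric disk, and control disks get ethanol alone. After drying 30 s, each disk goes into a covered 5 cm Petri dish with 25 adult mites (7–10 days old), held at 25 ± 1 °C, 75% RH, in darkness. Mortality is scored at 24, 48 and 72 h under a 20× binocular microscope, dead meaning no appendage movement when prodded with a pin. Three replicates; mean ± SE reported.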

Assay [2] relates to Dermatophagoides farinae. The experiment in a line: Acaricidal activity against Dermatophagoides farinae assessed as mortality at 6.4 ug/cm2 after 72 hr by fabric disk assay relative to untreated control. It is filed as functional. The essentials:
as §1

The subject of assay [3] is Dermatophagoides farinae. Put plainly: Acaricidal activity against Dermatophagoides farinae assessed as mortality at 6.4 ug/cm2 after 48 hr by fabric disk assay relative to untreated control. It is filed as functional. In short, it runs like this:
as §1

Assay [4] deals with Dermatophagoides farinae. Put plainly: Acaricidal activity against Dermatophagoides farinae assessed as mortality at 8 ug/cm2 after 48 hr by fabric disk assay relative to untreated control. It is filed as functional. The essentials: as §1
Assay [5] concerns Dermatophagoides farinae. The experiment in a line: Acaricidal activity against Dermatophagoides farinae assessed as mortality at 6.4 ug/cm2 after 24 hr by fabric disk assay relative to untreated control. It is filed as functional. In short, it runs like this: as §1
The subject of assay [6] is Dermatophagoides farinae. Put plainly: Acaricidal activity against Dermatophagoides farinae assessed as mortality at 8 ug/cm2 after 24 hr by fabric disk assay relative to untreated control. Format: functional. The essentials: as §1
Assay [7] concerns Dermatophagoides pteronyssinus. The experiment in a line: Acaricidal activity against Dermatophagoides pteronyssinus after 24 hr by fabric disk assay. It is filed as functional.
Assay [8] concerns Dermatophagoides farinae. Put plainly: Acaricidal activity against Dermatophagoides farinae after 24 hr by fabric disk assay. Format: functional.
The test system of assay [9] is Dermatophagoides farinae. The experiment in a line: Acaricidal activity against Dermatophagoides farinae assessed as mortality at 8 ug/cm2 after 72 hr by fabric disk assay relative to untreated control. Format: functional. In short, it runs like this:
as §1

Assay [10] relates to Dermatophagoides farinae. Put plainly: Acaricidal activity against Dermatophagoides farinae assessed as mortality at 9.6 ug/cm2 after 72 hr by fabric disk assay relative to untreated control. Format: functional. In short, it runs like this: as §1
The test system of assay [11] is Dermatophagoides farinae. Put plainly: Acaricidal activity against Dermatophagoides farinae assessed as mortality at 12.7 ug/cm2 after 72 hr by fabric disk assay relative to untreated control. It is filed as functional. The essentials:
as §1

Assay [12] has as its system Dermatophagoides farinae. Put plainly: Acaricidal activity against Dermatophagoides farinae assessed as mortality at 9.6 ug/cm2 after 48 hr by fabric disk assay relative to untreated control. It is filed as functional. In short, it runs like this:
as §1

The subject of assay [13] is Dermatophagoides farinae. The experiment in a line: Acaricidal activity against Dermatophagoides farinae assessed as mortality at 9.6 ug/cm2 after 24 hr by fabric disk assay relative to untreated control. Format: functional. The essentials:
as §1

Assay [14] relates to Dermatophagoides pteronyssinus. The experiment in a line: Acaricidal activity against Dermatophagoides pteronyssinus assessed as mortality at 9.6 to 12.7 ug/cm2 after 24 to 72 hr by fabric disk assay relative to untreated control. Format: functional, organism-based. In short, it runs like this:
(§2)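 Contact bioassay: compound in 20 µL ethanol applied to 5 cm black cotton fabric disks, air-dried 30 s, then placed in Petri dishes with 25 adult mites (7-10 days old). Held at 25 ± 1 °C, 75% RH, in darkness. Controls received ethanol only. Triplicate; mean ± SE.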

The test system of assay [15] is Dermatophagoides farinae. The experiment in a line: Acaricidal activity against Dermatophagoides farinae assessed as mortality at 12.7 ug/cm2 after 24 hr by fabric disk assay relative to untreated control. Format: functional. In short, it runs like this:
as §1

Assay [16] concerns Dermatophagoides farinae. The experiment in a line: Acaricidal activity against Dermatophagoides farinae assessed as mortality at 12.7 ug/cm2 after 48 hr by fabric disk assay relative to untreated control. Format: functional. In short, it runs like this:
as §1

For assay [17], the system named is Dermatophagoides pteronyssinus. The experiment in a line: Acaricidal activity against Dermatophagoides pteronyssinus assessed as mortality at 38.2 to 50.9 ug/cm2 after 24 to 72 hr by fabric disk assay relative to untreated control. It is filed as functional, organism-based. The essentials: as §2
Assay [18] concerns Dermatophagoides farinae. The experiment in a line: Acaricidal activity against Dermatophagoides farinae assessed as mortality at 50.9 ug/cm2 after 72 hr by fabric disk assay relative to untreated control. Format: functional. In short, it runs like this: as §1
For assay [19], the system named is Dermatophagoides farinae. The experiment in a line: Acaricidal activity against Dermatophagoides farinae assessed as mortality at 38.2 ug/cm2 after 48 hr by fabric disk assay relative to untreated control. Format: functional. The essentials: as §1
In assay [20] the test system is Dermatophagoides farinae. The experiment in a line: Acaricidal activity against Dermatophagoides farinae assessed as mortality at 50.9 ug/cm2 after 48 hr by fabric disk assay relative to untreated control. Format: functional. The essentials:
as §1

In assay [21] the test system is Dermatophagoides farinae. Put plainly: Acaricidal activity against Dermatophagoides farinae assessed as mortality at 38.2 ug/cm2 after 24 hr by fabric disk assay relative to untreated control. Format: functional. The essentials: as §1
The subject of assay [22] is Dermatophagoides farinae. Put plainly: Acaricidal activity against Dermatophagoides farinae assessed as mortality at 50.9 ug/cm2 after 24 hr by fabric disk assay relative to untreated control. Format: functional. In short, it runs like this:
as §1

Assay [23] deals with Dermatophagoides farinae. The experiment in a line: Acaricidal activity against Dermatophagoides farinae assessed as mortality at 38.2 ug/cm2 after 72 hr by fabric disk assay relative to untreated control. It is filed as functional. In short, it runs like this: as §1
In assay [24] the test system is Dermatophagoides pteronyssinus. The experiment in a line: whole plant or invertebrate. Format: functional. The note with it: 24 h.
Assay [25] has as its system Dermatophagoides pteronyssinus. The experiment in a line: whole plant or invertebrate. It is filed as functional. The note with it: 24 h. This is another data set of the same source.
Assay [26] deals with Dermatophagoides farinae. Put plainly: whole plant or invertebrate. Format: functional. The note with it: 24 h.
Assay [27] has as its system Dermatophagoides farinae. Put plainly: whole plant or invertebrate. It is filed as functional. The note with it: 24 h. This is another data set of the same source.
Assay [28] has as its system Dermatophagoides pteronyssinus. Put plainly: Acaricidal activity against Dermatophagoides pteronyssinus assessed as mortality at 15.9 to 19.1 ug/cm2 after 24 to 72 hr by fabric disk assay relative to untreated control. Format: functional, organism-based. The essentials: as §2
Assay [29] deals with Dermatophagoides farinae. The experiment in a line: Acaricidal activity against Dermatophagoides farinae assessed as mortality at 15.9 ug/cm2 after 72 hr by fabric disk assay relative to untreated control. It is filed as functional. The essentials: as §1
For assay [30], the system named is Dermatophagoides farinae. The experiment in a line: Acaricidal activity against Dermatophagoides farinae assessed as mortality at 19.1 ug/cm2 after 72 hr by fabric disk assay relative to untreated control. Format: functional. In short, it runs like this:
as §1

For assay [31], the system named is Dermatophagoides farinae. Put plainly: Acaricidal activity against Dermatophagoides farinae assessed as mortality at 15.9 ug/cm2 after 48 hr by fabric disk assay relative to untreated control. It is filed as functional. The essentials: as §1
For assay [32], the system named is Dermatophagoides farinae. The experiment in a line: Acaricidal activity against Dermatophagoides farinae assessed as mortality at 19.1 ug/cm2 after 48 hr by fabric disk assay relative to untreated control. It is filed as functional. In short, it runs like this:
as §1

Assay [33] relates to Dermatophagoides farinae. Put plainly: Acaricidal activity against Dermatophagoides farinae assessed as mortality at 15.9 ug/cm2 after 24 hr by fabric disk assay relative to untreated control. Format: functional. The essentials: as §1
Assay [34] deals with Dermatophagoides farinae. The experiment in a line: Acaricidal activity against Dermatophagoides farinae assessed as mortality at 19.1 ug/cm2 after 24 hr by fabric disk assay relative to untreated control. It is filed as functional. In short, it runs like this: as §1

Each structure is given as a SMILES string. Activity calls are given as the source filed them. No cut-off for these calls is given here.

In the case of `CC=Cc1ccc(O)c(OC)c1` (mixture of isomers) [CIS/TRANS-ISOEUGENOL], the outcome in assay [1] was Active. For the same compound, the mortality at 6.4 µg/cm2 in the assay on Dermatophagoides farinae [2], in the assay on Dermatophagoides farinae [3] and with Dermatophagoides farinae [5] was 66% in each case. Moreover, the mortality at 8 µg/cm2 in the assay with Dermatophagoides farinae [4], in the assay on Dermatophagoides farinae [6] and with Dermatophagoides farinae [9] was 92% in each case. Also, the LD50 in [7] worked out at 1.55 microg/cm2; with Dermatophagoides farinae [8], 5.17 microg/cm2.
Turning to `O=C(OCc1ccccc1)c1ccccc1` [BENZYL BENZOATE], the mortality at 9.6 µg/cm2 in the assay on Dermatophagoides farinae [10], with Dermatophagoides farinae [12] and with Dermatophagoides farinae [13] was 47% throughout. Also, the mortality at 12.7 µg/cm2 in the assay with Dermatophagoides farinae [11] came to 96%; in the assay with Dermatophagoides farinae [15] it was 85%; in the assay on Dermatophagoides farinae [16], 96%. Besides, the result in assay [14] was Active. Besides, the LD50 is 6.59 microg/cm2 in assay [7] and 9.22 microg/cm2 in the assay with Dermatophagoides farinae [8].
Regarding `CCN(CC)C(=O)c1cccc(C)c1` [DIETHYLTOLUAMIDE], in [17], the outcome was Active. Further, the mortality at 50.9 µg/cm2 with Dermatophagoides farinae [18] came out at 85%; in the assay with Dermatophagoides farinae [20], 83%; with Dermatophagoides farinae [22], 79%. Besides, the mortality at 38.2 µg/cm2 in the assay on Dermatophagoides farinae [19], in the assay on Dermatophagoides farinae [21] and in the assay on Dermatophagoides farinae [23] was 41% throughout. Further, the LD50 in assay [7] is reported as 17.98 microg/cm2; in the assay with Dermatophagoides farinae [8], 37.59 microg/cm2.
On to `C=CCc1ccc(O)c(OC)c1` [EUGENOL], for which the mortality at 25.5 µg/cm2 in assay [24] came out at 21%; in [25], 100%; in the assay on Dermatophagoides farinae [26], 11%; in the assay with Dermatophagoides farinae [27], 100%. For the same compound, the result in [1] was Active. Further, the mortality at 6.4 µg/cm2 with Dermatophagoides farinae [2], in the assay with Dermatophagoides farinae [3] and in the assay with Dermatophagoides farinae [5] was 50% throughout. Also, the mortality at 8 µg/cm2 with Dermatophagoides farinae [4], in the assay with Dermatophagoides farinae [6] and with Dermatophagoides farinae [9] was 85% each time. Moreover, the LD50 in assay [7] stood at 3.71 microg/cm2; with Dermatophagoides farinae [8], 5.47 microg/cm2.
`C=CCc1ccc(OC(C)=O)c(OC)c1` [EUGENYL ACETATE]: the mortality at 25.5 µg/cm2 in assay [24] came to 17%; in assay [25], 100%; in the assay on Dermatophagoides farinae [26] it was 12%; in the assay with Dermatophagoides farinae [27] it was 100%. In assay [28], the result was Active. The mortality at 15.9 µg/cm2 with Dermatophagoides farinae [29], with Dermatophagoides farinae [31] and with Dermatophagoides farinae [33] was 65% each time. Further, the mortality at 19.1 µg/cm2 with Dermatophagoides farinae [30], in the assay on Dermatophagoides farinae [32] and in the assay on Dermatophagoides farinae [34] was 88% throughout. Besides, the LD50 in [7] was determined as 5.41 microg/cm2; in the assay with Dermatophagoides farinae [8], 14.16 microg/cm2.
`C/C=C\c1ccc(O)c(OC)c1` [ISOEUGENOL]: the mortality at 25.5 µg/cm2 in assay [24] is 32%; in [25], 100%; in the assay on Dermatophagoides farinae [26], 21%; with Dermatophagoides farinae [27] it was 100%.

What is called mortality is the percentage killed.
